Active and inactive are the calls of the source. The calls are words filed in the database; no cut-off is given here.
Tests used:
[1] = target: T1, Metalloproteinase inhibitor 3 (Homo sapiens, UniProt P35625); assay: Binding affinity to FLAG-tagged human TIMP3 expressed in HEK293 cells assessed as dissociation constant; assay type: cell-based
T1 sequence (P35625 whole entry): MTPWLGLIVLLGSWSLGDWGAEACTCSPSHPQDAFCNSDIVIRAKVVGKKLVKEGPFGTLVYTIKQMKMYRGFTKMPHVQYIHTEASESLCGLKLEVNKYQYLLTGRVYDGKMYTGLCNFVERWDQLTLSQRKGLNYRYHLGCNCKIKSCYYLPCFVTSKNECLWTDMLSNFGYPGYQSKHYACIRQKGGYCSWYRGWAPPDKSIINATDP

SW1353 [2] = assay: Induction of TIMP3 protein level in human HTB-94 cells at 100 ug/ml incubated for 36 hrs by Western blotting analysis; assay type: functional, cell-based; settings: dose 100.0 µg/ml
In short: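 HTB94 cells (5×10^5/well) washed in serum-free DMEM and treated 36 h with 100 μg/mL in serum-free DMEM. Conditioned medium was TCA-precipitated and run on non-reducing 15% SDS-PAGE, then transferred to PVDF. TIMP-3 was detected with rabbit anti-TIMP-3 and an IRDye 800CW secondary by infrared imaging. Values are expressed as % of 100 μg/mL suramin-treated samples on the same blot. n = 3, mean ± SD.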

SW1353 [3] = assay: Effect on MMP13 mRNA level in human HTB-94 cells at 50 to 200 ug/ml incubated for 36 hrs by RT-qPCR analysis; assay type: functional, cell-based; settings: dose 50-200 µg/ml
In short: (§1)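 HTB94 cells (5×10^5/well) plated overnight, washed three times, then treated with analogue (50–200 μg/mL) in serum-free DMEM for 36 h. RNA was isolated and transcripts quantified by RT-qPCR (ΔΔCt), normalised to RN18S1 and to untreated cells. n = 3, mean ± SD.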

SW1353 [4] = assay: Effect on LRP1 mRNA level in human HTB-94 cells at 50 to 200 ug/ml incubated for 36 hrs by RT-qPCR analysis; assay type: functional, cell-based; settings: dose 50-200 µg/ml; in short: as §1
SW1353 [5] = assay: Effect on TIMP3 mRNA level in human HTB-94 cells at 50 to 200 ug/ml incubated for 36 hrs by RT-qPCR analysis; assay type: functional, cell-based; settings: dose 50-200 µg/ml; in short: as §1
[6] = Induction of TIMP3 protein level in human HTB-94 cells at 100 ug/ml incubated for 36 hrs by slot blotting analysis relative to suramin; assay type: functional, SW1353; settings: dose 100 µg/ml
In short: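 Serum-free 36 h treatment (100 μg/mL) of HTB94 cells (5×10^5/well). TCA-concentrated conditioned medium was slot-blotted onto nitrocellulose and probed with rabbit anti-TIMP-3 and an IRDye 800CW secondary, then imaged by infrared fluorescence. Pixel volume is expressed relative to 100 μg/mL suramin samples on the same blot (100%). n = 3, mean ± SD.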

SW1353 [7] = assay: Effect on ADAMTS5 mRNA level in human HTB-94 cells at 50 to 200 ug/ml incubated for 36 hrs by RT-qPCR analysis; assay type: functional, cell-based; settings: dose 50-200 µg/ml; in short: as §1
SW1353 [8] = assay: Effect on ADAMTS4 mRNA level in human HTB-94 cells at 50 to 200 ug/ml incubated for 36 hrs by RT-qPCR analysis; assay type: functional, cell-based; settings: dose 50-200 µg/ml; in short: as §1
[9] = Cytotoxicity against porcine Chondrocyte assessed cell number at 100 ug/ml incubated for 3 days by MTS assay; assay type: toxicity, cell-based, Sus scrofa; settings: pig, 72 h, dose 100 µg/ml, time 3 day
In short: (§2)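 Primary porcine chondrocytes, released by pronase E then type II collagenase digestion of cartilage and plated at 10^4/well, were washed in serum-free DMEM. They were exposed to 100 μg/mL analogue, with or without IL-1β (10 ng/mL), for 3 days. Cell number was read by MTS against a twice freeze/thawed control. n = 3 biological replicates, mean ± SD.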

[10] = Induction of TIMP3 protein level in human HTB-94 cells incubated for 36 hrs by slot blotting analysis relative to 100 ug/ml suramin; assay type: functional, cell-based; settings: SW1353, 36 h
In short: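 Dose-response over 0–250 μg/mL for 36 h in serum-free DMEM using HTB94 cells (5×10^5/well). TIMP-3 in TCA-concentrated medium was measured by slot blot with anti-TIMP-3/IRDye 800CW detection, normalised to 100 μg/mL suramin on each blot. EC50 was fitted with a one-site specific binding model. n = 3, mean ± SD.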

[11] = Cytotoxicity against porcine Chondrocyte assessed cell number at 100 ug/ml incubated for 3 days in presence of IL-1beta by MTS assay; assay type: toxicity, cell-based, Sus scrofa; settings: pig, 72 h, dose 100 µg/ml, time 3 day; in short: as §2
SW1353 [12] = assay: Cytotoxicity against human HTB-94 cells assessed as cell viability at 100 ug/ml measured after 36 h by MTS assay
Sus scrofa = species: Sus scrofa; assay: Inhibition of cartilage degradation in porcine cartilage explants assessed as inhibition of IL-1beta-induced aggrecan release at 100 ug/ml measured after 3 days by DMMB assay; assay type: functional, tissue-based; settings: Cartilage tissue, dose 100.0 µg/ml, time 3.0 day
In short: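 Porcine metacarpophalangeal cartilage explants (3–9-month-old pigs), rested 48 h after dissection, were washed and treated 72 h with IL-1β (10 ng/mL) plus 100 μg/mL analogue. Medium was DMEM with 0.1% FCS, amphotericin B and 10 mM HEPES. Aggrecan released into the medium was measured by DMMB assay. n = 3 biological × 2 technical replicates, mean ± SD.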

With `O=C(Nc1cc(C(=O)Nc2ccc(S(=O)(=O)O)cc2)cc(C(=O)Nc2ccc(S(=O)(=O)O)cc2)c1)Nc1cc(C(=O)Nc2ccc(S(=O)(=O)O)cc2)cc(C(=O)Nc2ccc(S(=O)(=O)O)cc2)c1` the Kd [1] was 6.88 nM.
In the case of `O=C(Nc1ccc(C(=O)Nc2cc(S(=O)(=O)O)cc3cc(S(=O)(=O)O)cc(S(=O)(=O)O)c23)cc1)c1ccc([N+](=O)[O-])cc1`, the Activity (SW1353 [2]) is reported as “inactive”.
`O=C(Nc1cccc(C(=O)Nc2cc(S(=O)(=O)O)cc3ccc(S(=O)(=O)O)cc23)c1)Nc1cccc(C(=O)Nc2cc(S(=O)(=O)O)cc3ccc(S(=O)(=O)O)cc23)c1` showed a Kd [1] greater than 100 nM.
In the case of `Nc1ccc(C(=O)Nc2ccc(C(=O)Nc3cc(S(=O)(=O)O)cc4cc(S(=O)(=O)O)cc(S(=O)(=O)O)c34)cc2)cc1`, the Activity (SW1353 [2]) is reported as “inactive”.
For `O=C(Nc1ccc(C(=O)Nc2ccc(C(=O)Nc3cc(S(=O)(=O)O)cc4cc(S(=O)(=O)O)cc(S(=O)(=O)O)c34)cc2)cc1)Nc1ccc(C(=O)Nc2ccc(C(=O)Nc3cc(S(=O)(=O)O)cc4cc(S(=O)(=O)O)cc(S(=O)(=O)O)c34)cc2)cc1`, the Activity (SW1353 [3]) was “inactive”, the Activity (SW1353 [4]) was “inactive” and the Activity (SW1353 [5]) was “inactive”. The Activity [6] was 30%, the Activity (SW1353 [2]) was “Active” and the Activity (SW1353 [7]) was “inactive”. For the same compound, the Activity (SW1353 [8]) was “inactive”, the Activity [9] was “Non-Toxic” and the EC50 [10] was 19000 nM. For the same compound, the Activity [11] was “Non-Toxic”.
With `O=C(Nc1ccc(C(=O)Nc2cccc(C(=O)Nc3cc(S(=O)(=O)O)cc4cc(S(=O)(=O)O)cc(S(=O)(=O)O)c34)c2)cc1)Nc1ccc(C(=O)Nc2cccc(C(=O)Nc3cc(S(=O)(=O)O)cc4cc(S(=O)(=O)O)cc(S(=O)(=O)O)c34)c2)cc1` the Activity [6] was -50%, the Activity (SW1353 [12]) was “Non-Toxic” and the inhibition (Sus scrofa) was “Active”. It also gave an EC50 [10] of 17000 nM.
`O=C(Nc1cccc(C(=O)Nc2ccc(S(=O)(=O)O)c3cc(S(=O)(=O)O)cc(S(=O)(=O)O)c23)c1)Nc1cccc(C(=O)Nc2ccc(S(=O)(=O)O)c3cc(S(=O)(=O)O)cc(S(=O)(=O)O)c23)c1` gave a Kd [1] of 26.5 nM.
`Cc1ccc(C(=O)Nc2ccc(P(=O)(O)O)cc2P(=O)(O)O)cc1NC(=O)c1cccc(NC(=O)Nc2cccc(C(=O)Nc3cc(C(=O)Nc4ccc(P(=O)(O)O)cc4P(=O)(O)O)ccc3C)c2)c1` gave a Kd [1] greater than 100 nM.
Compound `O=C(Nc1cccc(C(=O)Nc2cc(C(=O)Nc3ccc(S(=O)(=O)O)c4cc(S(=O)(=O)O)cc(S(=O)(=O)O)c34)ccc2F)c1)Nc1cccc(C(=O)Nc2cc(C(=O)Nc3ccc(S(=O)(=O)O)c4cc(S(=O)(=O)O)cc(S(=O)(=O)O)c34)ccc2F)c1` has a Kd [1] of 1.55 nM.
For `O=C(Nc1cccc(C(=O)Nc2ccc(C(=O)Nc3cc(S(=O)(=O)O)cc4cc(S(=O)(=O)O)cc(S(=O)(=O)O)c34)cc2)c1)Nc1cccc(C(=O)Nc2ccc(C(=O)Nc3cc(S(=O)(=O)O)cc4cc(S(=O)(=O)O)cc(S(=O)(=O)O)c34)cc2)c1`, the Activity [6] was -50%, the Activity (SW1353 [12]) was “Non-Toxic” and the inhibition (Sus scrofa) was “Active”.
With `Cc1ccc(C(=O)Nc2ccc(S(=O)(=O)O)c3cc(S(=O)(=O)O)cc(S(=O)(=O)O)c23)cc1NC(=O)c1cccc(NC(=O)Nc2cccc(C(=O)Nc3cc(C(=O)Nc4ccc(S(=O)(=O)O)c5cc(S(=O)(=O)O)cc(S(=O)(=O)O)c45)ccc3C)c2)c1` [SURAMIN] the Activity (SW1353 [3]) was “inactive”, the Activity (SW1353 [4]) was “inactive” and the Activity (SW1353 [2]) was “Active”. For the same compound, the Activity (SW1353 [7]) was “inactive”, the Activity (SW1353 [8]) was “inactive” and the Activity [9] was “Non-Toxic”. For the same compound, the EC50 [10] was 15000 nM and the Activity [11] was “Non-Toxic”.
Work on `O=C(Nc1ccc(C(=O)Nc2ccc(C(=O)Nc3ccc(S(=O)(=O)O)c4cc(S(=O)(=O)O)cc(S(=O)(=O)O)c34)cc2)cc1)Nc1ccc(C(=O)Nc2ccc(C(=O)Nc3ccc(S(=O)(=O)O)c4cc(S(=O)(=O)O)cc(S(=O)(=O)O)c34)cc2)cc1` yielded an EC50 [10] of 17000 nM.
In the case of `Nc1ccc(C(=O)Nc2cc(S(=O)(=O)O)cc3cc(S(=O)(=O)O)cc(S(=O)(=O)O)c23)cc1`, the Activity (SW1353 [2]) is reported as “inactive”.
For `O=C(Nc1cc(S(=O)(=O)O)cc2cc(S(=O)(=O)O)cc(S(=O)(=O)O)c12)c1ccc([N+](=O)[O-])cc1`, the Activity (SW1353 [2]) was “inactive”.
For `O=C(Nc1cc(C(=O)Nc2ccc(S(=O)(=O)O)cc2S(=O)(=O)O)cc(C(=O)Nc2ccc(S(=O)(=O)O)cc2S(=O)(=O)O)c1)Nc1cc(C(=O)Nc2ccc(S(=O)(=O)O)cc2S(=O)(=O)O)cc(C(=O)Nc2ccc(S(=O)(=O)O)cc2S(=O)(=O)O)c1`, the Kd [1] was 4.66 nM.

Reference: ChEMBL document CHEMBL5325487, “Suramin analogues protect cartilage against osteoarthritic breakdown by increasing levels of tissue inhibitor of metalloproteinases 3 (TIMP-3) in the tissue” (Bioorg Med Chem, 2023)
